Legend:
Nucleic Acid [1] = assay: Denaturation temperature change on binding to AT to poly (dA)-poly(dT); type: functional
Outline: (§1)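 Synthetic homopolymer, poly(dA)·poly(dT) or poly(dG-dC)·poly(dG-dC), at an initial absorbance of 0.15 A259. Samples were heated at 18 °C/h while absorbance at 259 nm was logged every 0.2 °C. Tm was taken as the curve midpoint between graphically chosen start and end temperatures. ΔTm is relative to the free polymer's Tm in the same run, averaged over at least two determinations with standard errors.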

Nucleic Acid [2] = assay: DNA binding property estimated by measuring denaturation temperature on GC to poly (dGC)-poly(dGC), normalized to ethidium bromide
Nucleic Acid [3] = assay: Denaturation temperature change on binding on GC to poly(dGC)-poly(dGC); type: functional; outline: as §1
Nucleic Acid [4] = assay: DNA binding activity as denaturation temperatures on AT to poly (dA)-poly(dT) normalized to ethidium bromide; type: functional
Calf thymus DNA = assay: Denaturation temperature change on binding to calf thymus DNA; type: functional
Outline: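 Calf thymus DNA at an initial absorbance of 0.3 A259 was heated at 18 °C/h, recording absorbance at 259 nm at 0.2 °C intervals. The melting midpoint was set from graphically selected start and end temperatures. ΔTm was taken against the DNA-alone Tm from the same experiment, as the mean of at least two determinations with standard errors.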

| Compound | ΔTm (Nucleic Acid [1]) | ΔTm (Nucleic Acid [2]) | ΔTm (Nucleic Acid [3]) | ΔTm (Nucleic Acid [4]) | ΔTm (Calf thymus DNA) |
| --- | --- | --- | --- | --- | --- |
| N=C(N)c1ccc(NCCCNc2ccc(C(=N)N)cc2N)c(N)c1 | 25.6 | 0.9 | 4.8 | 2.6 | 12.4 |
| COc1cc(C(=N)N)ccc1OCCCOc1ccc(C(=N)N)cc1OC | 38 | 0.6 | 3.4 | 3.8 | 16.3 |
| N=C(N)c1ccc(-c2cc3ccc(C(=N)N)cc3[nH]2)cc1 | 42 | 1.3 | 6.9 | 4.2 | 21.5 |
| N=C(N)c1ccc(OCCCCCCOc2ccc(C(=N)N)cc2)cc1 | 19 | 0.5 | 2.8 | 1.9 | 9.1 |
| N=C(N)c1cccc(OCCCCCOc2cccc(C(=N)N)c2)c1 | 7.6 | 0.4 | 2.2 | 0.8 | 7.6 |
| N=C(N)c1ccc(NCCCCCNc2ccc(C(=N)N)cc2N)c(N)c1 | 20.9 | 0.6 | 3.3 | 2.1 | 11 |
| N=C(N)c1ccc(OCCOc2ccc(C(=N)N)cc2)cc1 | 7.5 | 0.2 | 1.3 | 0.8 | 5.4 |
| N=C(N)c1ccc(OCCCCCCOc2ccc(C(=N)N)cc2N)c(N)c1 | 18.4 | 0.5 | 2.8 | 1.9 | 9.5 |
| N=C(N)c1ccc(OCCCCOc2ccc(C(=N)N)cc2Cl)c(Cl)c1 | 20.3 | 0.8 | 4.2 | 2.1 | 8.9 |
| N=C(N)c1ccc(OCCOc2ccc(C(=N)N)cc2N)c(N)c1 | 16.4 | 0.6 | 3 | 1.7 | 8.8 |
| N=C(N)c1ccc(NCCNc2ccc(C(=N)N)cc2N)c(N)c1 | 16.8 | 0.6 | 3 | 1.7 | 9.8 |
| CC[n+]1c(-c2ccccc2)c2cc(N)ccc2c2ccc(N)cc21 | 12.4 | 1 | 9.9 | 1 | 12.4 |
| COc1cc(C(=N)N)ccc1OCCCCCOc1ccc(C(=N)N)cc1OC | 27.2 | 0.5 | 2.7 | 2.7 | 12 |
| COc1cc(C(=N)N)ccc1OCCCCOc1ccc(C(=N)N)cc1OC | 22.9 | 0.2 | 1.1 | 2.3 | 10.2 |
| N=C(N)c1ccc(NCCCCCNc2ccc(C(=N)N)cc2[N+](=O)[O-])c([N+](=O)[O-])c1 | 22.1 | 1.2 | 6.2 | 2.2 | 12.7 |
| N=C(N)c1ccc(NCCCCNc2ccc(C(=N)N)cc2N)c(N)c1 | 13.2 | 0.9 | 4.6 | 1.3 | 10.5 |
| Cn1cc(NC(=O)c2cc(NC(=O)CNC(=N)N)cn2C)cc1C(=O)NCCC(=N)N | 46.6 | 0.2 | 1.1 | 4.7 | 19 |
| N=C(N)c1ccc(NCCCNc2ccc(C(=N)N)cc2[N+](=O)[O-])c([N+](=O)[O-])c1 | 26.6 | 0.9 | 5 | 2.7 | 12.4 |
| N=C(N)c1ccc(NCCCCNc2ccc(C(=N)N)cc2)cc1 | 18.7 | 0.5 | 2.8 | 1.9 | 10.3 |

| Compound | ΔTm (Nucleic Acid [1]) | ΔTm (Nucleic Acid [2]) | ΔTm (Nucleic Acid [3]) | ΔTm (Nucleic Acid [4]) | ΔTm (Calf thymus DNA) |
| --- | --- | --- | --- | --- | --- |
| N=C(N)c1ccc(OCCCCCOc2ccc(C(=N)N)cc2N)c(N)c1 | 20.7 | 0.6 | 3.2 | 2.1 | 10.8 |
| N=C(N)c1ccc(OCCCOc2ccc(C(=N)N)cc2N)c(N)c1 | 32.2 | 1 | 5.2 | 3.3 | 13.6 |
| N=C(N)c1ccc(NCCCCCNc2ccc(C(=N)N)cc2)cc1 | 20.7 | 0.8 | 4.4 | 2.1 | 11.3 |
| N=C(N)c1ccc(OCCCCOc2ccc(C(=N)N)cc2[N+](=O)[O-])c([N+](=O)[O-])c1 | 14.7 | 0.7 | 3.5 | 1.5 | 9.6 |
| N=C(N)c1ccc(NCCCCCCNc2ccc(C(=N)N)cc2)cc1 | 12.9 | 0.5 | 2.9 | 1.3 | 9.1 |
| N=C(N)c1ccc(OCCCOc2ccc(C(=N)N)cc2)cc1 | 32 | 0.8 | 4.5 | 3.2 | 14.7 |
| N=C(N)c1cccc(OCCCOc2cccc(C(=N)N)c2)c1 | 8.5 | 0.6 | 3 | 0.9 | 7.6 |
| Cn1cc(NC(=O)c2cc(NC(=O)c3cc(NC=O)cn3C)cn2C)cc1C(=O)NCCC(=N)N | 30.5 | 0.4 | 1.9 | 3.1 | 11.5 |
| N=C(N)c1ccc(OCCCCCOc2ccc(C(=N)N)cc2)cc1 | 22.9 | 0.6 | 3.2 | 2.3 | 10.7 |
| N=C(N)c1ccc(OCCCCOc2ccc(C(=N)N)cc2N)c(N)c1 | 19.4 | 0.7 | 3.7 | 2 | 9.6 |
| N=C(N)c1ccc(OCCCCCOc2ccc(C(=N)N)cc2[N+](=O)[O-])c([N+](=O)[O-])c1 | 21.6 | 0.6 | 3.2 | 2.2 | 9.7 |
| N=C(N)c1ccc(NCCCNc2ccc(C(=N)N)cc2)cc1 | 25.7 | 0.6 | 3 | 2.6 | 11.6 |
| N=C(N)c1ccc(NCCCCCCNc2ccc(C(=N)N)cc2N)c(N)c1 | 15 | 0.7 | 3.6 | 1.5 | 8.3 |
| N=C(N)c1cccc(OCCCCCCOc2cccc(C(=N)N)c2)c1 | 8.1 | 0.5 | 2.5 | 0.8 | 7.3 |
| N=C(N)c1ccc(OCCCCOc2ccc(C(=N)N)cc2)cc1 | 17.9 | 0.6 | 3.1 | 1.8 | 8.3 |
| N=C(N)c1ccc(OCCOc2ccc(C(=N)N)cc2[N+](=O)[O-])c([N+](=O)[O-])c1 | 10.3 | 0.4 | 1.9 | 1 | 5.6 |
| N=C(N)c1cccc(OCCCCOc2cccc(C(=N)N)c2)c1 | 15.2 | 0.5 | 2.6 | 1.5 | 8.1 |
| N=C(N)c1ccc(OCCCCCOc2ccc(C(=N)N)cc2Cl)c(Cl)c1 | 24.3 | 0.9 | 4.6 | 2.5 | 10.5 |

— ChEMBL document CHEMBL1125574, “Structure and DNA binding activity of analogues of 1,5-bis(4-amidinophenoxy)pentane (pentamidine)” (J Med Chem, 1992)
